Compound activity from PubChem.
CAL PDZ FP-1: untagged CAL PDZ binding inhibitors, primary screen, biochemical, fluorescence polarization, HTS. purified CAL PDZ, TMR-peptide fluorescence polarization, 1 h. 300,000 compounds, 0.92% hits. inhibition, % at 24.9 µM. Golgi-associated PDZ and coiled-coil motif-containing protein (Homo sapiens), Q9HD26;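 active = mean inhibition of at least 30% with at least half of replicates also reaching 30%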;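 also: 0% = DMSO neutral control and 100% = excess unlabeled competitor peptide PRC23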
Tn7 DDE FP: inhibitors of Tn7 peptide binding to fibrin DD(E), primary screen, biochemical, fluorescence polarization, human fibrin, Tn7 probe; FP displacement of FITC-Tn7 peptide from fibrin DD(E); 0% = median of compound wells per plate; inhibition, % at 8.3 µM; 370,000 compounds, 0.13% hits; AID 720508, 2013;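 active = inhibition above the mean of compounds falling within the control limits plus 3 SD of them, cut at about 14% in these data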;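 also: 0% = plate median of compound wells and 100% = 10 µM Aha-Tn7 peptide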
Target sequence (P02675 whole entry, looked up): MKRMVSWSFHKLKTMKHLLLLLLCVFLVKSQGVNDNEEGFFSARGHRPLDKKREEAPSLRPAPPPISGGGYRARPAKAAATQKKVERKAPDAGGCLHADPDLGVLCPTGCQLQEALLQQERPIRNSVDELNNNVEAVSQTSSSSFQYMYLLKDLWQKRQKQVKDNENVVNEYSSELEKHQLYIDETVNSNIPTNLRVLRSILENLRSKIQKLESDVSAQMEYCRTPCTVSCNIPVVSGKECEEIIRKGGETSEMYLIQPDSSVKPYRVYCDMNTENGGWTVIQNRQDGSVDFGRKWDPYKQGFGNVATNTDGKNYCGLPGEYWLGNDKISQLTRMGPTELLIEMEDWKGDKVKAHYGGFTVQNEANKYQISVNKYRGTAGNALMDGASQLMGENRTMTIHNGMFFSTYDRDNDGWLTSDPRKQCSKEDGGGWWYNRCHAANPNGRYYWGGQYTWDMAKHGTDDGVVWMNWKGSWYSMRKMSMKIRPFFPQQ
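Assay system: Fibrin-DD(E) protein isolated from polymerized human fibrin clots; read-out basis: percent inhibition; medium: Tris/NaCl/CaCl2 buffer, pH 7.8; signal: FP measurement; incubation: 10 min plus 3 h, room temperature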
Tn6 DDE FP: inhibitors of Tn6 peptide binding to fibrin DD(E), primary screen, biochemical, fluorescence polarization, human fibrin, Tn6 probe; Fibrin DD(E) TRITC-Tn6 fluorescence polarization displacement; inhibition, % at 8.3 µM; 370,000 compounds, 0.21% hits; Fibrinogen beta chain (Homo sapiens), P02675;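 active = inhibition above a per-campaign cutoff: mean of compounds within control limits plus 3 SD, cut at about 15% in these data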;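 also: 0% = median of all compound wells on the plate and 100% = blocking peptide control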
GRK2 inh: compounds blocking aptamer binding on GRK2 – biochemical, human GRK2, bead flow cytometry, HTS, primary screen; 330,000 compounds, 0.59% hits; Beta-adrenergic receptor kinase 1 (Homo sapiens), P25098; FAM-aptamer displacement from GRK2; AID 488847, 2010; inhibition of aptamer binding, % at 10 µM;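 active = inhibition of aptamer binding above 40%, roughly 3 SD of noise, on plates passing a quality check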;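 also: median bead fluorescence of bound FAM aptamer so fluorescent compounds give negative values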
CAL PDZ FP-2: CAL PDZ peptide-binding inhibitors, primary screen, biochemical, fluorescence polarization, Cer-tagged CAL PDZ, HTS. Golgi-associated PDZ and coiled-coil motif-containing protein (Homo sapiens), Q9HD26. purified CAL PDZ, TMR-peptide fluorescence polarization, 1 h. inhibition, % at 20 µM. 330,000 compounds, 0.02% hits. AID 504414, 2011;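 active = highest replicate inhibition of at least 40%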;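 also: plate controls were DMSO neutral control wells for no effect and unlabeled competitor peptide control wells for full effect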
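material = purified tagged CAL PDZ domain construct (CerCALP) | compound dosing = 20 µM, one dose | times = 1 h at RT | measured by = fluorescence polarization from S- and P-plane intensities, G-factor corrected | read-out = inhibition from polarization loss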
ARNT-TACC3 inh: disruptors of ARNT/TACC3 protein interaction, primary screen, biochemical, AlphaScreen, single concentration; 390,000 compounds, 0.66% hits; Transforming acidic coiled-coil-containing protein 3 (Homo sapiens), Q9Y6A5; inhibition, % at 9.99 µM; AID 623870, 2012; AlphaScreen His-ARNT PAS-B/GST-TACC3 binding, luminescence; TACC3 fragment carries E629A point mutation;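 active = mean inhibition of replicates at least 50% and at least half of replicates each reaching 50%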;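 also: 0% = complete ARNT plus TACC3 wells and 100% = ARNT alone without TACC3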
AlphaScreen ctr: AlphaScreen signal interference compounds, dose response, artefact control for ARNT-TACC3 interaction inhibitor project, biochemical, luminescence, cherry-pick. shares compounds with ARNT-TACC3 inh. His-ARNT PASB-GST AlphaScreen artifact counter-screen. AC50, µM (highest dose often 68 µM), inactives show top-dose activity change, negative = signal decrease. 1,200 compounds, 50% hits;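 active = every separate test run was called active for a drop in luminescence, with AC50 within twice the top valid dose, actives reach about 71 µM in these data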
Starred values were filed as active, the others as inactive; / = not tested or not shown; + = active, no number; [ ] = another dose, or the depositor's remark. Sampled rows, rich in hits. Any-hit rate of the full collection: about 1.8%.

SMILES	CAL PDZ FP-1	Tn7 DDE FP	Tn6 DDE FP	GRK2 inh	CAL PDZ FP-2	ARNT-TACC3 inh	AlphaScreen ctr
CCOC(=O)N1CCN(C(=O)CSc2ccc3nnc(-c4ccncc4)n3n2)CC1	-0.1	0.2	4.1	8.0	-0.6	8.4	/
O=C(NC[C@@H]1[C@H](c2ccccc2)[C@H](CO)N1Cc1ccccn1)C1CC1	/	/	/	/	/	45.9*	-9.2%[38 µM]
COC(=O)c1cc(NC(=O)NC2CCCCN(Cc3cccc(Cl)c3)C2=O)cc(C(=O)OC)c1 (stereo not drawn)	/	0.1	2.4	/	/	/	/
COC(=O)[C@@H](NC(=O)c1ccccc1OC1CCN(S(C)(=O)=O)CC1)C(C)C	/	-1.6	-7.2	0.0	1.5	-1.9	/
Cc1ccc(C(C)NC(=O)c2ccncc2)c(C)c1 (stereo not drawn)	/	-3.1	-8.3	1.0	0.3	-9.3	/
CCOc1ccc(Cl)cc1C(c1c(C)[nH][nH]c1=O)c1c(C)[nH][nH]c1=O	5.2	5.4	-1.3	0.0	-1.4	+	3.7%
COc1ccc(CNC(=O)CN2C(=O)NC(C)(c3ccc(C(C)(C)C)cc3)C2=O)cc1 (stereo not drawn)	/	7.3	2.5	0.0	0.0	-1.9	/
COC(=O)c1sc(N)c(C(=O)OC)c1Cn1ncc(Cl)c(Cl)c1=O	4.3	-0.8	0.1	2.0	0.9	51.9*	-10.3%
Cn1nc(-c2ccccn2)nc2c(=O)n(C)c(=O)nc1-2	-1.7	5.0	3.7	0.0	-0.2	66.6*	-1.5%
Cc1c(NC(=O)c2ccc(Cl)nc2)cccc1-c1nc2cccnc2s1	-4.3	2.6	-5.5	1.0	-3.3	27.6	/
O=C(O)COc1ccccc1/C=N/NC(=O)CSc1nc2ccccc2n1Cc1ccccc1Cl	7.2	1.9	-3.4	0.0	-1.9	6.1	/
C#CCOCCOCCOCCNc1nc(N2CCN(C(=O)[C@H](Cc3ccc(O)cc3)n3cc([C@@H](N)C(C)CC)nn3)CC2)nc(N2CCN(C(=O)[C@H](CCCCN)n3cc([C@@H](N)CC(C)C)nn3)CC2)n1 (stereo partly drawn)	/	/	/	0.0	/	/	/
C#CCOCCOCCOCCNc1nc(N2CCN(C(=O)[C@H](CCCCN)n3cc([C@@H](N)CO)nn3)CC2)nc(N2CCN(C(=O)[C@H](Cc3ccc(O)cc3)n3cc([C@@H](N)CC(C)C)nn3)CC2)n1	-2.8	3.0	-4.7	0.0	0.0	38.2*	-17.4%
Cc1ccc(NC(=S)N(CCN2CCOCC2)Cc2cc3cc4c(cc3[nH]c2=O)OCCO4)cc1	-3.4	4.2	1.3	0.0	-2.3	9.1	/
O=C(NCCCn1ccnc1)C(=O)NCC1OCCN1S(=O)(=O)c1ccccc1 (stereo not drawn)	2.3	3.6	3.0	0.0	-3.4	56.7*	61.7µM*
O=C(Nc1nc(-c2ccccn2)cs1)c1cc(S(=O)(=O)N2CCOCC2)ccc1F	-3.8	7.5	2.9	0.0	-0.7	73.6*	23.2µM*
CCC1Oc2ccccc2N(CC(=O)NCCCN2CCCCC2CC)C1=O (stereo not drawn)	-6.1	-4.2	-4.3	0.0	-3.1	-26.1	/
Cc1ccc(S(=O)(=O)/N=C2\C=C(Nc3ccc(O)cc3)C(=O)c3ccccc32)cc1	/	/	/	1.0	3.0	53.6*	5.24µM*
COc1cccc(/C=N/n2c(-c3n[nH]c4c3CCC4)n[nH]c2=S)c1O	2.7	0.3	4.4	0.0	-2.4	33.6*	-11.9%
COc1ccccc1-c1ccc(/C=C2/C=C(C)OC2=O)o1	-7.1	-3.0	4.2	0.0	0.1	-11.4	/
c1ccc(-c2nccc(-c3ccco3)n2)nc1	5.1	5.5	11.6	0.0	0.0	59.2*	56.5µM*
Cc1ccc(Nc2c(-c3ccccn3)nc3cc(C)ccn23)cc1	-8.6	-5.1	-3.1	1.0	-0.1	62.0*	12.7µM*
CC(C)C(=O)Nc1ccc2c(c1)C(=O)N(C)[C@@H]1CC[C@H](CC(=O)N[C@@H](C)c3ccccc3)O[C@@H]1CO2	/	/	/	/	/	-8.7	/
O=C(CSc1ccc(-c2ccccn2)nn1)NCc1ccc(F)cc1	-8.6	-4.3	-5.2	0.0	0.2	54.7*	29µM*
Cc1ccc(N2C(=O)[C@@H]3C(c4cccnc4)=NO[C@@H]3C2=O)cc1	/	-2.6	-7.1	3.0	/	/	/
SMILES	CAL PDZ FP-1	Tn7 DDE FP	Tn6 DDE FP	GRK2 inh	CAL PDZ FP-2	ARNT-TACC3 inh	AlphaScreen ctr
CCSc1nnc(N)s1	/	6.1	6.1	0.0	0.1	-4.8	/
CCCCNC(=O)CCC(=O)N1CCN(C(c2ccccc2)c2ccccc2)CC1	-5.9	1.5	0.1	0.0	-0.7	49.5*	-7.6%
C/C(CC(=O)Nc1ccc(F)cc1)=N\NC(=O)c1ccccn1	-3.9	1.9	-11.2	2.0	-1.7	22.1*	-7.0%
CCC(=O)N(C)C[C@@H]1Oc2ncc(C#Cc3ccncc3)cc2C(=O)N([C@@H](C)CO)C[C@@H]1C	/	/	/	/	/	0.2	/
Cc1cccc(S(=O)(=O)N[C@H]2CC[C@H](CCn3cc(-c4ccccn4)nn3)O[C@H]2CO)c1	/	/	/	/	/	90.2*	56.7µM*
O=S(=O)(N[C@H]1CC[C@@H](CCn2cc(-c3ccccn3)nn2)O[C@@H]1CO)c1cccc(F)c1	/	/	/	/	/	67.7*	33.6µM*
O=C(N[C@@H]1CC[C@@H](CCn2cc(-c3ccccn3)nn2)O[C@H]1CO)c1ccccc1	/	/	/	/	/	74.0*	41µM*
O=C(N[C@H]1CC[C@@H](CCn2cc(-c3ccccn3)nn2)O[C@@H]1CO)c1ccccc1	/	/	/	/	/	76.6*	41.5µM*
N/C(=N\NS(=O)(=O)c1cc(C(F)(F)F)cc(C(F)(F)F)c1)c1ccccn1	-4.9	1.4	6.4	1.0	-0.8	56.8*	-5.3%
COc1cc(/C=N/N2C(C)CCCC2C)cc(Br)c1O (stereo not drawn)	-3.2	-3.3	3.9	3.0	-2.7	1.1	/
Cn1c(CSCc2ccc(F)cc2)nnc1SCC(=O)Nc1nccs1	-1.9	-5.1	-6.7	2.0	-3.0	3.6	/
COc1ccc(S(=O)(=O)n2oc(=O)cc2-c2ccccc2)cc1OC	-1.9	4.2	-2.7	0.0	-2.4	+	7.84µM*
COc1ccc(Cl)cc1NCCC(O)c1ccc(F)cc1 (stereo not drawn)	-4.6	10.0	-3.1	0.0	0.4	16.4	/
CC1=NN(c2ccc(S(=O)(=O)O)cc2Cl)C(=O)C1	1.0	6.8	-0.3	1.0	-3.4	34.3	/
CCc1c(C)nc(N2CCN(c3ccccc3F)CC2)[nH]c1=O	29.5	-7.9	3.7	1.0	-1.4	-0.3	/
